Experiment [1] deals with Myosin light chain kinase, smooth muscle (Homo sapiens) (UniProt Q15746). The experiment in a line: Inhibition of SmMLCK assessed as remaining enzyme activity at 3 uM relative to DMSO.
Experiment [2] concerns the target Mitogen-activated protein kinase 11 (Homo sapiens) (UniProt Q15759). The experiment in a line: Inhibition of p38beta assessed as remaining enzyme activity at 3 uM relative to DMSO.
The nature of experiment [3]: Inhibition of PKA assessed as remaining enzyme activity at 3 uM relative to DMSO. The method, boiled down:
(§1)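 Radiometric kinase assay run robotically at room temperature for 30 min. Contained 10 mM magnesium acetate and [γ-33P]ATP (800 cpm/pmol) at 5, 20 or 50 μM, chosen per kinase to be at or below its ATP Km. Reactions were started with MgATP, stopped with orthophosphoric acid and spotted onto P81 filters. Result is mean % activity of duplicates at one inhibitor concentration versus DMSO control.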

Experiment [4] concerns the target Insulin-like growth factor 1 receptor (Homo sapiens) (UniProt P08069). The experiment in a line: Inhibition of IGF-1R assessed as remaining enzyme activity at 3 uM relative to DMSO. The method, boiled down: (§2)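 Dundee kinase panel, radiometric: [γ-33P]ATP (800 cpm/pmol) at 5, 20 or 50 μM, at or below each kinase's ATP Km; 10 mM magnesium acetate; robotic, room temperature, 30 min. Reactions started with MgATP, stopped with orthophosphoric acid, spotted onto P81 filters. Inhibitor tested at a single concentration; mean % activity of duplicates relative to DMSO control.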

For experiment [5], the target named is Insulin receptor (Homo sapiens) (UniProt P06213). Kind of experiment: Inhibition of histidine-tagged IR assessed as remaining enzyme activity at 3 uM relative to DMSO.
Experiment [6] has as its target Mitogen-activated protein kinase 3 (Homo sapiens) (UniProt P27361). The experiment in a line: Inhibition of ERK1 assessed as remaining enzyme activity at 3 uM relative to DMSO. An outline of the steps: as §2
The target of experiment [7] is Protein kinase C alpha type (Homo sapiens) (UniProt P17252). Kind of experiment: Inhibition of PKCalpha assessed as remaining enzyme activity at 3 uM relative to DMSO.
Experiment [8] concerns the target Serine/threonine-protein kinase D1 (Homo sapiens) (UniProt Q15139). The experiment in a line: Inhibition of PKD1 assessed as remaining enzyme activity at 3 uM relative to DMSO.
The target of experiment [9] is Cyclin-dependent kinase 2 (Homo sapiens) (UniProt P24941). The experiment in a line: Inhibition of CDK2 assessed as remaining enzyme activity at 3 uM relative to DMSO. An outline of the steps:
as §2

Experiment [10] deals with RAC-beta serine/threonine-protein kinase (Homo sapiens) (UniProt P31751). Kind of experiment: Inhibition of PKBbeta assessed as remaining enzyme activity at 3 uM relative to DMSO. An outline of the steps:
as §1

Experiment [11] has as its target Ribosomal protein S6 kinase alpha-3 (Homo sapiens) (UniProt P51812). The experiment in a line: Inhibition of RSK2 assessed as remaining enzyme activity at 3 uM relative to DMSO.
Experiment [12] concerns the target Serine/threonine-protein kinase Chk2 (Homo sapiens) (UniProt O96017). The experiment in a line: Inhibition of CHK2 assessed as remaining enzyme activity at 3 uM relative to DMSO. An outline of the steps:
as §2

The target in experiment [13] is Serine/threonine-protein kinase PAK 4 (Homo sapiens) (UniProt O96013). Kind of experiment: Inhibition of PAK4 assessed as remaining enzyme activity at 3 uM relative to DMSO. The method, boiled down: as §1
Experiment [14] has as its target RAC-alpha serine/threonine-protein kinase (Homo sapiens) (UniProt P31749). The experiment in a line: Inhibition of PKBalpha assessed as remaining enzyme activity at 3 uM relative to DMSO. An outline of the steps: as §1
Experiment [15] in a line: Inhibition of Aurora assessed as remaining enzyme activity at 3 uM relative to DMSO. The method, boiled down: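 Panel assay run robotically at room temperature for 30 min with 10 mM magnesium acetate and [γ-33P]ATP (800 cpm/pmol) at 5, 20 or 50 μM, chosen per kinase to be at or below its ATP Km. Reactions were started with MgATP, stopped with orthophosphoric acid and spotted on P81 filters. Activity is the mean of duplicates at a single inhibitor concentration, as % of DMSO control.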

Experiment [16] has as its target Serine/threonine-protein kinase Chk1 (Homo sapiens) (UniProt O14757). The experiment in a line: Inhibition of CHK1 assessed as remaining enzyme activity at 1 uM relative to DMSO. An outline of the steps: (§3)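 Radiometric kinase assay run robotically at room temperature for 30 min, linear in time and enzyme. Conditions: 10 mM magnesium acetate, [γ-33P]ATP (800 cpm/pmol) at 5, 20 or 50 μM per kinase, at or below its ATP Km. Started with MgATP and stopped with orthophosphoric acid, then spotted on P81 filters. Reported as mean % activity of duplicates versus DMSO controls.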

Experiment [17] has as its target Mitogen-activated protein kinase 8 (Homo sapiens) (UniProt P45983). Kind of experiment: Inhibition of JNK1 assessed as remaining enzyme activity at 1 uM relative to DMSO. An outline of the steps:
as §3

Experiment [18] deals with Dual specificity tyrosine-phosphorylation-regulated kinase 3 (Homo sapiens) (UniProt O43781). Kind of experiment: Inhibition of DYRK3 assessed as remaining enzyme activity at 1 uM relative to DMSO. An outline of the steps: as §3
Experiment [19] has as its target SRSF protein kinase 1 (Homo sapiens) (UniProt Q96SB4). Kind of experiment: Inhibition of SRPK1 assessed as remaining enzyme activity at 1 uM relative to DMSO.
The target in experiment [20] is Dual specificity protein kinase TTK (Homo sapiens) (UniProt P33981). The experiment in a line: Inhibition of TTK assessed as remaining enzyme activity at 1 uM relative to DMSO.
Experiment [21] deals with Protein-tyrosine kinase 6 (Homo sapiens) (UniProt Q13882). Kind of experiment: Binding affinity to BRK assessed as percentage of kinase remaining bound to the bead at 1 uM by T7 phage display based binding assay. The method, boiled down: (§4)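 Competition binding assay run by a contract lab. Each kinase was expressed as a fusion to T7 phage, full-length for small kinases and catalytic domain for large ones. Phage were mixed with an immobilized known kinase inhibitor on streptavidin magnetic beads and with test compound at a single 1 μM. Kinase/phage still bound to the beads was quantified by qPCR and expressed as % of DMSO control.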

Experiment [22] addresses Mitogen-activated protein kinase 15 (Homo sapiens) (UniProt Q8TD08). Kind of experiment: Inhibition of ERK8 assessed as remaining enzyme activity at 1 uM relative to DMSO. An outline of the steps:
as §2

In experiment [23] the target is Serine/threonine-protein kinase PAK 4 (Homo sapiens) (UniProt O96013). Kind of experiment: Inhibition of PAK4 assessed as remaining enzyme activity at 1 uM relative to DMSO. An outline of the steps:
as §1

Experiment [24] deals with Homeodomain-interacting protein kinase 2 (Homo sapiens) (UniProt Q9H2X6). The experiment in a line: Inhibition of HIPK2 assessed as remaining enzyme activity at 1 uM relative to DMSO. An outline of the steps: as §2
Experiment [25] deals with Protein kinase C zeta type (Homo sapiens) (UniProt Q05513). The experiment in a line: Inhibition of PKCzeta assessed as remaining enzyme activity at 1 uM relative to DMSO.
Experiment [26] deals with Tyrosine-protein kinase CSK (Homo sapiens) (UniProt P41240). The experiment in a line: Inhibition of CSK assessed as remaining enzyme activity at 1 uM relative to DMSO. An outline of the steps:
as §2

Experiment [27] has as its target Tyrosine-protein kinase Blk (Homo sapiens) (UniProt P51451). Kind of experiment: Binding affinity to BLK assessed as percentage of kinase remaining bound to the bead at 1 uM by T7 phage display based binding assay. The method, boiled down: as §4
Experiment [28] concerns the target Serine/threonine-protein kinase 32C (Homo sapiens) (UniProt Q86UX6). Kind of experiment: Binding affinity to YANK3 assessed as percentage of kinase remaining bound to the bead at 1 uM by T7 phage display based binding assay. An outline of the steps: as §4

Chain of Serine/threonine-protein kinase PAK 4 (Homo sapiens) (O96013 whole entry, looked up): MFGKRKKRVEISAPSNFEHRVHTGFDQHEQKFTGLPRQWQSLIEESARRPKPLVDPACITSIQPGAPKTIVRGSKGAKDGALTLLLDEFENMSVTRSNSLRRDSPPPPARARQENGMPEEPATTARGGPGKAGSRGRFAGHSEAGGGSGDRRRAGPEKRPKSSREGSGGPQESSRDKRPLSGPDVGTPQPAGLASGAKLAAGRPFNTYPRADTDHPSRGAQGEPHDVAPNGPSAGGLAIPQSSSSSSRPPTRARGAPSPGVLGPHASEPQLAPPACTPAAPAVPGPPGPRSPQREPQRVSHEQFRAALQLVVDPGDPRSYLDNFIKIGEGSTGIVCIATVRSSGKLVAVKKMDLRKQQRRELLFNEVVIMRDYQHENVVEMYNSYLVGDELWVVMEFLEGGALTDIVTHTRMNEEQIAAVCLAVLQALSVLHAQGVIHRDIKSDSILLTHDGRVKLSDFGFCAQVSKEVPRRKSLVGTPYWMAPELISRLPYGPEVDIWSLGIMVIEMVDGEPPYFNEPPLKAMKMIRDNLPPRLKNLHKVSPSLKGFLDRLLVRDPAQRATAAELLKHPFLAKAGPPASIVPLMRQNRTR
Chain of Tyrosine-protein kinase CSK (Homo sapiens) (P41240 whole entry, looked up): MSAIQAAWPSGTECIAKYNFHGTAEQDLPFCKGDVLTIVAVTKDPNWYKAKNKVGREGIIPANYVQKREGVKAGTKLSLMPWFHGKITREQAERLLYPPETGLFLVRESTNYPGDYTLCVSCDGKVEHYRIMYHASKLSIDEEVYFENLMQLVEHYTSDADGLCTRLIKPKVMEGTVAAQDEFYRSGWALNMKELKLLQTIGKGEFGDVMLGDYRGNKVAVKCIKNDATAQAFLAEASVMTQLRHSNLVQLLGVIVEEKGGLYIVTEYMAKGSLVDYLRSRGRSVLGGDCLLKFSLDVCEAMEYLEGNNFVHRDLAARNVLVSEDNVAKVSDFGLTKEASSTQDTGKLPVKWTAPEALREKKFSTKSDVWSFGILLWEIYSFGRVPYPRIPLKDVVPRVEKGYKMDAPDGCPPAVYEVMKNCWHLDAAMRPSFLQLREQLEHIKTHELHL
Chain of SRSF protein kinase 1 (Homo sapiens) (Q96SB4 whole entry): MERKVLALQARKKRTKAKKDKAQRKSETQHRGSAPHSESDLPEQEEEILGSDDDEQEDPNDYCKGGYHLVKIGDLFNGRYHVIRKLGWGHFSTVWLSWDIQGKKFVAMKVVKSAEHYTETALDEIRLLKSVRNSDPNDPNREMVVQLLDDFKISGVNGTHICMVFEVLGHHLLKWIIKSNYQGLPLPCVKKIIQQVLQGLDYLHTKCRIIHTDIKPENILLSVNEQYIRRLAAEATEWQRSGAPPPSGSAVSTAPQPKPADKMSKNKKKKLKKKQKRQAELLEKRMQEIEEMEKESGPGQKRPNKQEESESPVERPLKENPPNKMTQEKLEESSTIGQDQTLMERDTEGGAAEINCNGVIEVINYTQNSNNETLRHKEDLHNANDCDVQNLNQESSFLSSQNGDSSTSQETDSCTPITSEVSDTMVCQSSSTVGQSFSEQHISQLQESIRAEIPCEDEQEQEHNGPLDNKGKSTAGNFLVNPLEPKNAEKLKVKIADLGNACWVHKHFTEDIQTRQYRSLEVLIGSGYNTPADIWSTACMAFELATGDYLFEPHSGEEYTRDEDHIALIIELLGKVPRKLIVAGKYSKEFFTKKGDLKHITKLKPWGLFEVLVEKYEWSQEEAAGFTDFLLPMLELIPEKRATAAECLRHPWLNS
Chain of Dual specificity tyrosine-phosphorylation-regulated kinase 3 (Homo sapiens) (O43781 whole entry): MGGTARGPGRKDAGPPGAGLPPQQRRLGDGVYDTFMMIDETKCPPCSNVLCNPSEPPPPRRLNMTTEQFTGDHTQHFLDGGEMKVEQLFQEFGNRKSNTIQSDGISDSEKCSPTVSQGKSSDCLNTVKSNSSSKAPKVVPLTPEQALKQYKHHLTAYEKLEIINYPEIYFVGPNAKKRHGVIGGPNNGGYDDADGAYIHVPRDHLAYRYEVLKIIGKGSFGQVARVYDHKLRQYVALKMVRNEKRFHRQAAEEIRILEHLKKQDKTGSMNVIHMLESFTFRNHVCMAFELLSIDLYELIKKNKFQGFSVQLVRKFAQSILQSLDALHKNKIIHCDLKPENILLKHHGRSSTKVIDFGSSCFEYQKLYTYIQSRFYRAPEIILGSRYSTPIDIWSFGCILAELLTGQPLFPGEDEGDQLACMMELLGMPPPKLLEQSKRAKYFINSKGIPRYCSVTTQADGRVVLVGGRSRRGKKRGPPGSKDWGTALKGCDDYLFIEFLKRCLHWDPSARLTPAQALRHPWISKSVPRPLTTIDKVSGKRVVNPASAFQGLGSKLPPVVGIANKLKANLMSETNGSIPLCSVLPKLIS
Chain of Mitogen-activated protein kinase 11 (Homo sapiens) (Q15759 whole entry): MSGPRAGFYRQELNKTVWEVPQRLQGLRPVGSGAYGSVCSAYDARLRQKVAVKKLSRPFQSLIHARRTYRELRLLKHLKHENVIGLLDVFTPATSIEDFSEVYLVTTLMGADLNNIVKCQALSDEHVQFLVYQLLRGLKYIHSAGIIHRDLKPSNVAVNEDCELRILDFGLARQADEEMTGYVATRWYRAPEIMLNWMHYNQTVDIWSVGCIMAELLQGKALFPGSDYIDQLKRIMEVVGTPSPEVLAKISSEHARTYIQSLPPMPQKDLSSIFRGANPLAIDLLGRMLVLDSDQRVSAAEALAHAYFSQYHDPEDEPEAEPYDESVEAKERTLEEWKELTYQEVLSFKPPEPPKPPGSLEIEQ
Chain of Protein kinase C zeta type (Homo sapiens) (Q05513 whole entry): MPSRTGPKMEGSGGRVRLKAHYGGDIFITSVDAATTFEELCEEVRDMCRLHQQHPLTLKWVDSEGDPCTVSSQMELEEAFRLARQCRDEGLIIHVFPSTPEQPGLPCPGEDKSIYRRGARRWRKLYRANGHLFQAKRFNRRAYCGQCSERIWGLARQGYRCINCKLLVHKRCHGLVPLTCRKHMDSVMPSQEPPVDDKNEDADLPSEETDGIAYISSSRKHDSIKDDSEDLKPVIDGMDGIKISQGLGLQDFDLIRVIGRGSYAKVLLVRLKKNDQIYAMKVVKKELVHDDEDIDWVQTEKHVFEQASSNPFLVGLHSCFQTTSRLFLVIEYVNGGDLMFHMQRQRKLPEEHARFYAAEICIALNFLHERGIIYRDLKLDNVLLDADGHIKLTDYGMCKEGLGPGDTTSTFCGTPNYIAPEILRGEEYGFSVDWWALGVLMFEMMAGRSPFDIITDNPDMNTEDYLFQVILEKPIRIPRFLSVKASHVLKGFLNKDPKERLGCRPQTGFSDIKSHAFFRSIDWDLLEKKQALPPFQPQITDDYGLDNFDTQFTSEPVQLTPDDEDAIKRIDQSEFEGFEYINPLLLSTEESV
Chain of Ribosomal protein S6 kinase alpha-3 (Homo sapiens) (P51812 whole entry): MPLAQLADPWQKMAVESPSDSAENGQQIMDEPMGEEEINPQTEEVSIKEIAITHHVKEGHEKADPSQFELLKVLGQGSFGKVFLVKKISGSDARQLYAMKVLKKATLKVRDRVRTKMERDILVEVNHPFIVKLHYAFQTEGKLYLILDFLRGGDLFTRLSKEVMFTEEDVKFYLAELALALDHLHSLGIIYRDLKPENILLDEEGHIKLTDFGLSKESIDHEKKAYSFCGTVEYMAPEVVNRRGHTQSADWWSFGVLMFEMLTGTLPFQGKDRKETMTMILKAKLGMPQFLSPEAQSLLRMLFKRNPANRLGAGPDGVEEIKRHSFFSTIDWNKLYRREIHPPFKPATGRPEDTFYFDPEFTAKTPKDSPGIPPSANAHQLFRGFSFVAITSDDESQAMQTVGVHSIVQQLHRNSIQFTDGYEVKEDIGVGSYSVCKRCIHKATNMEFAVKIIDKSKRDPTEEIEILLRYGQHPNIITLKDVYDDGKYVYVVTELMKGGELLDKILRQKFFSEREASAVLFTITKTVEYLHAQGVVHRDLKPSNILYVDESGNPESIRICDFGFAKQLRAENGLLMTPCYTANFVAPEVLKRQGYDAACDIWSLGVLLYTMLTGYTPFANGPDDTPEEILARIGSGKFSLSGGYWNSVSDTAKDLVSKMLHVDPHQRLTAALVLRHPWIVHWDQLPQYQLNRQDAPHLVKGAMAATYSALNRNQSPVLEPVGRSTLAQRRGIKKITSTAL
Chain of Protein-tyrosine kinase 6 (Homo sapiens) (Q13882 whole entry, looked up, the tested form may be a part): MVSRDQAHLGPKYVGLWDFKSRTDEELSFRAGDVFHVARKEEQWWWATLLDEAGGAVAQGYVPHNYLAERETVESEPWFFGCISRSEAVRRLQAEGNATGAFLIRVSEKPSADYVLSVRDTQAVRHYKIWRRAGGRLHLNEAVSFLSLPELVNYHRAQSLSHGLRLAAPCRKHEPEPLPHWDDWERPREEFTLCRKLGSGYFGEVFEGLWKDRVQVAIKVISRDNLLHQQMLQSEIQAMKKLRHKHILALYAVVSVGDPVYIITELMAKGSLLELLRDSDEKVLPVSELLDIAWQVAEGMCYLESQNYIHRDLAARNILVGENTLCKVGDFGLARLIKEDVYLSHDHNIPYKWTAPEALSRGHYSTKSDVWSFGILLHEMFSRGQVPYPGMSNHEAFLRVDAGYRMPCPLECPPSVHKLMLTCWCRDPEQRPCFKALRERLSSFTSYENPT
Chain of RAC-beta serine/threonine-protein kinase (Homo sapiens) (P31751 whole entry): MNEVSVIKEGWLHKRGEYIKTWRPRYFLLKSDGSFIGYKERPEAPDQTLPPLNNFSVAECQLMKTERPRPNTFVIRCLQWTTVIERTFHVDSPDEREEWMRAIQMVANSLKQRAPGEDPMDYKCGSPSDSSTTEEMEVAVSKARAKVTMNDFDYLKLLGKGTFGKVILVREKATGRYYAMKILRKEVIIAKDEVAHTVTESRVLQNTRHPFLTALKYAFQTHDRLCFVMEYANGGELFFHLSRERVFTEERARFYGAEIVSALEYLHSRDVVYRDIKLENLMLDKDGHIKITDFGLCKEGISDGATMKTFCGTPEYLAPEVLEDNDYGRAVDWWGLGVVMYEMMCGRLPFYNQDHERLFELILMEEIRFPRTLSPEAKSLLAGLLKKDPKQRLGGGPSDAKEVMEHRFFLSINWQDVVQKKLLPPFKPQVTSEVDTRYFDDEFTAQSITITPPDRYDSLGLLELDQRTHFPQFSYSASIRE

For the compound `COc1ccccc1-n1c(-c2ccccc2C)cn2c3c(=O)[nH]c(=O)n(C)c3nc12`, the Activity in [1] came to 91%; in experiment [2], 93%; in experiment [3], 92%; in experiment [4] it was 106%; in experiment [5], 103%; in experiment [6], 97%. Also, the Activity in experiment [7] was determined as 97%; in experiment [8], 100%; in [9] it was 97%; in experiment [10] it was 104%; in [11], 105%; in [12], 99%. The Activity in experiment [13] came to 93%; in [14], 97%; in experiment [15] it was 104%.
Regarding `COc1ccccc1-n1c(-c2cc(O)ccc2C)cn2c3c(=O)[nH]c(=O)n(C)c3nc12`, the Activity in experiment [16] was found to be 95%; in experiment [17], 96%; in experiment [18], 96%; in [19] it was 94%; in [20], 98%; in [21], 12%. Besides, the Activity in experiment [22] was 97%; in experiment [23], 102%; in experiment [24] it was 98%; in [25] it was 95%; in experiment [26] it was 31%; in experiment [27], 0.6%. Also, in experiment [28], the Activity was determined as 100%.
